# Bioassay records as filed in PubChem.
# This excerpt belongs to a sample that is enriched for hits.
# KDM4C inh: blocks human GASC-1 (KDM4C) demethylase activity; Q9H3R0; GST-KDM4C 2-372, H3K9me3 peptide, LANCE TR-FRET; inhibition, % at 12.5 µM; 0.15% of 96,000 active;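 active means mean replicate inhibition above about 25%, with at least 55% of replicates also reaching it, limit read from the data, passing the limit was not always enough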
#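 Material: N-terminal GST-fused human GASC-1 (KDM4C) fragment, residues 2-372. Input: 10 nM enzyme. Incubation: enzyme reaction 30 min, then detection 60 min, both room temperature. Doses: one test concentration per compound. Read-out basis: inhibition from TR-FRET ratio decrease. Detection: LANCE TR-FRET, excitation 340 nm, emissions 618 and 671 nm.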
# Pf Dd2 growth: P. falciparum Dd2 growth inhibition; 2.3% of 94,000 active; activity change, % at 10 µM; SYBR Green, 72 h; stronger effect = lower value; in the data active means activity change below about -80%
# IDH1 R132H inh: blocks human IDH1 R132H reductase activity; O75874; diaphorase/resazurin fluorescence, 60 min; inhibition, % at 10 µM; 0.18% of 70,000 active; AID 624101; in the data active means inhibition above about 34%
# Target sequence (O75874 whole entry R132H): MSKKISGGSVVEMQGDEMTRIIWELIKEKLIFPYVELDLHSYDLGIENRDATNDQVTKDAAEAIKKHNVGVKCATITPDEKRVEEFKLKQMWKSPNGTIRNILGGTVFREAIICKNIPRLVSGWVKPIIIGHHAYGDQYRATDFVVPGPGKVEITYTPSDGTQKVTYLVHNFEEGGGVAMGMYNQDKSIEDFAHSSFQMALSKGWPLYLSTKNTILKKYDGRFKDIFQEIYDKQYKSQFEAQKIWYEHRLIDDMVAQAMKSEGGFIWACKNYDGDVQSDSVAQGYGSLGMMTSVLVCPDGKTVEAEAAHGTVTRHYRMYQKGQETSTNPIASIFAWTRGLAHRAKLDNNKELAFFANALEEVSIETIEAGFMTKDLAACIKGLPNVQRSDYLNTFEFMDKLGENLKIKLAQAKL
# Hits are given with their value; - = inactive; . = not tested or not shown; ! = not active in a repeat.
SMILES,KDM4C inh,Pf Dd2 growth,IDH1 R132H inh
C[C@@H]1CCCCO[C@@H](CN(C)S(=O)(=O)c2ccc(Cl)cc2)[C@@H](C)CN([C@H](C)CO)C(=O)c2cc(NC(=O)CCC(F)(F)F)ccc2O1,-,-,.
COCC(=O)N1CCC2(CC1)CN(Cc1cccc(Cl)c1)[C@H](CO)c1[nH]c3cc(OC)ccc3c12,-,-,.
O=S(=O)(c1ccccc1)N1C[C@@H]2N[C@H](C1)C2c1ccc(-c2ccc(F)cc2)cc1 (stereo not given in full),-,-84!,.
COc1ccc(S(=O)(=O)Nc2ccc3c(c2)C(=O)N([C@@H](C)CO)C[C@@H](C)[C@@H](CN(C)S(=O)(=O)c2ccc(OC)cc2)OCCCC[C@H](C)O3)cc1,-,-85,-
CCCNC(=O)Nc1ccc2c(c1)OC[C@@H](C)N(Cc1ccccc1)C[C@@H](C)[C@H](OC)CN(C)C2=O,-,-87,-
COc1ccc(NC(=O)N(C)C[C@@H]2Oc3cc(-c4ccncc4)ccc3S(=O)(=O)N([C@@H](C)CO)C[C@@H]2C)cc1,-,-,-
C[C@@H]1CCCCO[C@@H](CN(C)C(=O)Nc2cccc3ccccc23)[C@@H](C)CN([C@H](C)CO)C(=O)c2cc(NC(=O)Cc3ccccc3)ccc2O1,-,-83.7,-
O=C(Nc1ccc(Cl)c(Cl)c1)N[C@@H]1CC[C@@H](CCNC(=O)c2ccc(F)cc2)O[C@H]1CO,-,-,-
C[C@@H]1CN([C@H](C)CO)C(=O)c2cc(NC(=O)c3ccccc3)ccc2O[C@@H](C)CCCCO[C@@H]1CN(C)C(=O)C1CCCCC1,-,-84.0,-
C[C@H]1CCCCO[C@@H](CN(C)S(=O)(=O)c2ccc(Cl)cc2)[C@@H](C)CN([C@@H](C)CO)C(=O)c2cc(N(C)C)ccc2O1,-,.,.
C[C@@H]1CCCCO[C@H](CN(C)C(=O)Cc2ccccc2)[C@H](C)CN([C@H](C)CO)C(=O)c2cc(NC(=O)Nc3ccc(F)cc3)ccc2O1,-,-85.3,-
CN(C)c1ccc2c(c1)[C@@H]1C[C@@H](CC(=O)NCc3ccccc3)O[C@H](CO)[C@@H]1O2,-,-,-
COc1cccc(NC(=O)N2CC(=O)N3[C@H](CO)[C@@H](c4ccc(C#CCC5CCCC5)cc4)[C@H]3C2)c1,-,-91,.
COc1ccccc1-c1cccc(-c2nc(C(=O)Nc3nccs3)cc3c2[C@@H](CCO)N(C(C)=O)C3)c1,.,-,.
C[C@@H]1CCCCO[C@@H](CN(C)CC2CC2)[C@H](C)CN([C@@H](C)CO)C(=O)c2cc(NC(=O)c3ccccc3)ccc2O1,-,-,-
C[C@H](CO)N1C[C@H](C)[C@@H](CN(C)Cc2ccc(Oc3ccccc3)cc2)Oc2c(NS(=O)(=O)c3ccccc3)cccc2C1=O,.,-,-
CO[C@@H]1CN(C)C(=O)c2ccc(NC(=O)Nc3cccc(F)c3)cc2OC[C@@H](C)N(C(=O)Nc2c(C)noc2C)C[C@H]1C,-,-,-
COc1ccccc1C#Cc1ccc([C@@H]2[C@@H](C#N)N(C(=O)C3CCCCC3)[C@@H]2CO)cc1,-,-,.
CC(C)C#Cc1ccc2c(c1)O[C@@H](CN(C)C(=O)C1CCCCC1)[C@H](C)CN([C@@H](C)CO)S2(=O)=O,-,-82,.
C[C@@H]1CN([C@H](C)CO)C(=O)c2cccc(NS(=O)(=O)c3cccs3)c2O[C@H]1CN(C)C(=O)Nc1ccc(F)cc1,-,-,-
Cc1ccc(-c2ccc3c(c2)O[C@H](CN(C)Cc2ccncc2)[C@@H](C)CN([C@@H](C)CO)S3(=O)=O)cc1,-,-,-
CO[C@H]1CN(C)C(=O)c2ccc(NC(=O)C3CCC3)cc2OC[C@@H](C)N(Cc2cccnc2)C[C@@H]1C,-,.,-
COc1ccc(-c2cnc3c(c2)C(=O)N([C@@H](C)CO)C[C@@H](C)[C@H](CN(C)C(=O)C2CCOCC2)O3)cc1,-,-,-
CS(=O)(=O)N(CC(=O)Nc1ccc(Br)c(Cl)c1)c1ccc(F)cc1,.,.,-
CO[C@H]1CN(C)C(=O)c2cc(NC(=O)c3ccccc3)ccc2OC[C@@H](C)N(C(C)=O)C[C@@H]1C,.,-,87.5
SMILES,KDM4C inh,Pf Dd2 growth,IDH1 R132H inh
C[C@@H]1CCCCO[C@H](CN(C)C(=O)CCCN(C)C)[C@H](C)CN([C@@H](C)CO)C(=O)c2cc(NC(=O)Nc3ccc(C(F)(F)F)cc3)ccc2O1,-,-88.0,-
CO[C@H]1CN(C)C(=O)c2ccc(NC(=O)Nc3ccc(C(F)(F)F)cc3)cc2OC[C@H](C)NC[C@H]1C,-,-90,-
C[C@@H]1CCCCO[C@@H](CN(C)Cc2ccc(Cl)c(Cl)c2)[C@@H](C)CN([C@@H](C)CO)C(=O)c2cc(NC(=O)CCC(F)(F)F)ccc2O1,-,-,.
C[C@@H]1CN([C@H](C)CO)C(=O)c2cccc(NS(=O)(=O)c3ccc(F)cc3)c2O[C@@H]1CN(C)Cc1ccc(C(=O)Nc2ccccc2N)cc1,-,-86,-
C[C@H]1CN([C@@H](C)CO)C(=O)c2c(c3ccccc3n2C)-c2ccccc2CO[C@@H]1CN(C)S(=O)(=O)c1cccs1,-,-86,.
C[C@H]1CCCCO[C@H](CN(C)S(=O)(=O)c2ccc(F)cc2)[C@@H](C)CN([C@@H](C)CO)C(=O)c2cc(NC(=O)Nc3ccc4c(c3)OCO4)ccc2O1,-,-,.
CO[C@H]1CN(C)C(=O)c2ccc(NC(=O)NC(C)C)cc2OC[C@H](C)N(C(=O)CC2CC2)C[C@@H]1C,-,-,.
C[C@@H]1CN([C@@H](C)CO)C(=O)c2cc(NC(=O)C3CCCCC3)ccc2O[C@@H](C)CCCCO[C@@H]1CN(C)S(=O)(=O)c1ccccc1,-,-,.
C[C@@H]1CCCCO[C@H](CN(C)CC2CCCCC2)[C@H](C)CN([C@H](C)CO)C(=O)c2cc(NC(=O)c3ccncc3)ccc2O1,-,-,.
C[C@H](CO)N1C[C@H](C)[C@@H](CN(C)Cc2ccc(Oc3ccccc3)cc2)Oc2ccc(NC(=O)Cc3cn(C)c4ccccc34)cc2C1=O,-,-84,.
COc1ccccc1-c1ccc2c(c1)O[C@@H](CN(C)S(=O)(=O)c1ccccc1)[C@H](C)CN([C@H](C)CO)S2(=O)=O,.,-82.3,.
C[C@@H]1CCCCO[C@@H](CN(C)C(=O)NC2CCCCC2)[C@H](C)CN([C@@H](C)CO)C(=O)c2cc(NC(=O)CCCCCC(=O)Nc3ccccc3N)ccc2O1,-,-,-
COc1ccc(NC(=O)Nc2ccc3c(c2)CC(=O)N([C@@H](C)CO)C[C@@H](C)[C@H](CN(C)CC2CC2)O3)cc1,-,-,-
COc1cccc(C#Cc2ccc3c(c2)O[C@H](CN(C)S(=O)(=O)c2ccccc2F)[C@@H](C)CN([C@@H](C)CO)S3(=O)=O)c1,-,-,-
CC(=O)N(C)C[C@@H]1Oc2ncc(C#Cc3cccc(F)c3)cc2C(=O)N([C@H](C)CO)C[C@@H]1C,-,-,-
COc1ccccc1C#Cc1ccc([C@H]2[C@H](C#N)N(C(=O)C3CC3)[C@H]2CO)cc1,-,-,.
COc1ccc(S(=O)(=O)Nc2ccc3c(c2)[C@H]2C[C@@H](CC(=O)NCC4CC4)O[C@H](CO)[C@H]2O3)cc1,44,-,74
CCCN(C)C[C@@H]1Oc2cc(C#Cc3cccnc3)ccc2S(=O)(=O)N([C@@H](C)CO)C[C@@H]1C,-,-86,-
